Reference: ChEMBL document CHEMBL1124260, “Synthesis and antitumor activity of quaternary ellipticine glycosides, a series of novel and highly active antitumor agents” (1988)

Experiments:
Type in all cases: functional
Mus musculus [1] = experiment: Antitumor activity against ip implanted L1210 leukemia in mouse after ip administration of 2.5 mg/kg for 5 days expressed as increase in mean life span; conditions: 120 h, route intraperitoneal
Outline: (§1)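 Drug was dissolved in 0.9% NaCl, diluted just before use and given ip once daily for 5 consecutive days, starting 24 h after transplant. ILS % = mean survival time of treated vs control mice, observed for 80 days.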

Mus musculus [2] = experiment: Number of survivors out of 6 ip implanted L1210 leukemia mouse tested after 80 days at 2.5 mg/kg; conditions: route intraperitoneal
Outline: (§2)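 Female BDF1 mice implanted ip with ascitic fluid holding 10^5 L1210 cells. Saline-dissolved drug given ip daily on days 1-5, starting 24 h after implant. Six mice per dose group, followed 80 days. Survivors/total counted at day 80; ILS % from mean survival time vs controls.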

Mus musculus [3] = experiment: Number of survivors out of 6 ip implanted L1210 leukemia mouse tested after 80 days at 60 mg/kg; conditions: route intraperitoneal; outline: as §2
Mus musculus [4] = experiment: Antitumor activity against ip implanted L1210 leukemia in mouse after ip administration of 60 mg/kg for 5 days expressed as increase in mean life span; conditions: 120 h, route intraperitoneal; outline: as §1

| SMILES | ILS at 2.5 mg/kg (Mus musculus [1]) [%] | Cures (Mus musculus [2]) | Cures (Mus musculus [3]) | ILS at 60 mg/kg (Mus musculus [4]) [%] |
| --- | --- | --- | --- | --- |
| Cc1c2cc[n+]([C@H]3O[C@@H](CO)[C@H](O)[C@@H](O)[C@@H]3O)cc2c(C)c2c1[nH]c1ccc(O)cc12.[Br-] | 58 | 0 |  |  |
| CC(=O)OC1C(C)OC([n+]2ccc3c(C)c4[nH]c5ccc(O)cc5c4c(C)c3c2)C(OC(C)=O)C1OC(C)=O.[Br-] (centres undefined) |  |  | 0 | 89 |
